Our source for the inhibition, IC50 and Activity values is ChEMBL document CHEMBL1154705, “Modulation of carcinogen metabolizing enzymes by new fused heterocycles pendant to 5,6,7,8-tetrahydronaphthalene derivatives” (Eur J Med Chem, 2010).

The test system of assay [1] is Hepa-1c1c7. The assay is described as follows: Inhibition of CYP1A in mouse Hepa-1c1c7 cells at 1 ug/ml assessed as dealkylation rate of 3-cyano-7-ethoxycoumarin. The class given is cell-based.
Assay [2] can be described thus: Cytotoxicity against mouse Hepa-1c1c7 cells after 48 hrs by MTT assay. It counts as functional, cell-based. A digest of the protocol:
(§1)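 MTT reduction assay: cells seeded at 5 x10⁴ cells/well and incubated 48 h at 37 °C with various concentrations of compounds. Formazan solubilized in acidic isopropanol.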
In general terms: Tetrazolium dyes change colour on reduction, which living cells bring about.

In assay [3] the test system is Hepa-1c1c7. The assay is described as follows: Induction of GST activity in mouse Hepa-1c1c7 cells at 10 ug/ml after 48 hrs by bicinchoninic acid assay. The class given is cell-based. In short, it runs like this: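 Hepa1c1c7 cells in DMEM with 10% FBS, 37 °C, 5% CO₂, treated 48 h with compounds (DMSO diluted 1000-fold). Total GST activity read kinetically at 340 nm. Activity normalized to protein by BCA and given relative to DMSO control (100%). Four repeats, mean ± S.D.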

The test system of assay [4] is Hepa-1c1c7. As to the kind of experiment: Antioxidant activity in mouse Hepa-1c1c7 cells assessed as increase in total thiol content at […] after 48 hrs. It counts as functional, cell-based. A digest of the protocol: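 Hepa1c1c7 cells (1 x10⁶) exposed to compounds for 48 h (DMSO vehicle diluted 1000-fold; DMSO-treated cells as comparator). Total cellular thiols measured by glutathione disulfide reductase/DTNB enzymatic cycling. Four repeats, mean ± S.D.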

The nature of assay [5]: Antioxidant activity assessed as hydroxyl radical scavenging activity by ORAC assay. The class given is functional.
The nature of assay [6]: Antioxidant activity assessed as peroxyl radical scavenging activity by ORAC assay. It counts as functional.
Assay [7] has as its system Lymphocyte. The assay is described as follows: Inhibition of methyl methanesulphonate-induced DNA damage in human lymphocyte assessed as tail length at 10 ug/ml after 1 hr before MMS challenge measured after 3 hrs by comet assay. It counts as functional.
The subject of assay [8] is Lymphocyte. The assay is described as follows: Inhibition of methyl methanesulphonate-induced DNA damage in human lymphocyte assessed as inhibition of tail moment at 10 ug/ml after 1 hr before MMS challenge measured after 3 hrs by comet assay. The class given is functional, cell-based.
A short description of assay [9]: Cytotoxicity against human lymphocytes after 48 hrs by MTT assay. The class given is functional, cell-based. Particulars: lymphocyte. In short, it runs like this:
as §1

Assay [10] concerns the target T1, Epoxide hydrolase 1 (Mus musculus) (UniProt Q9D379).
T1 sequence (whole entry): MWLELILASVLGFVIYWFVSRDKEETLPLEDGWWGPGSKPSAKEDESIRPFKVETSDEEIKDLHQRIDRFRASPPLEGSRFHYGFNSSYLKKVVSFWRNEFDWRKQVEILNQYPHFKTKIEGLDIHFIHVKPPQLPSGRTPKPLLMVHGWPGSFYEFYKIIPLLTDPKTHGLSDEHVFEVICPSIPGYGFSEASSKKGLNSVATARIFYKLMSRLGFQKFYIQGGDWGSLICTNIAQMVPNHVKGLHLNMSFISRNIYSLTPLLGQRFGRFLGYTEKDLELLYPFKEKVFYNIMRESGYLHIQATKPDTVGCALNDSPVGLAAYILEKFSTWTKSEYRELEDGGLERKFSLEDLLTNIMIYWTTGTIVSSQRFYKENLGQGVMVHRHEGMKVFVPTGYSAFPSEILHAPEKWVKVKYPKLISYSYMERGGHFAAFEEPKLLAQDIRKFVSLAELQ
The assay is described as follows: Induction of mEH enzyme in mouse Hepa-1c1c7 assessed as formation of 7(29,39-dihydroxy)propoxycoumarin at 10 µg/ml after 48 hrs.

As usually defined, the inhibition is the percentage by which the read-out fell short of the control. The term IC50 denotes the concentration at which inhibition is half-maximal. Low readings indicate higher potency, high ones lower potency.

The source made the active and inactive calls. No cut-off for these calls is given here.

Turning to `O=C(C[n+]1ccccc1)c1ccc2c(c1)CCCC2.[Br-]`, the inhibition in the assay with Hepa-1c1c7 [1] was less than 10%. The concentration for half-maximal inhibition (IC50) in assay [2] and in [9] was more than 50 µg/mL throughout. Further, the result (with Hepa-1c1c7 [3]; in the assay on Hepa-1c1c7 [4]; in [5]; in assay [6]; with Lymphocyte [8]; in assay [10]) was Active. Also, in the assay on Lymphocyte [7], the Activity stood at 34.31 micrometer.

In the case of `COC(=O)c1c(C(=O)OC)c2ccccn2c1C(=O)c1ccc2c(c1)CCCC2`, the inhibition in the assay with Hepa-1c1c7 [1] was less than 10%. Besides, the IC50 in assay [2] and in assay [9] was more than 50 µg/mL throughout. In the assay on Lymphocyte [7], the Activity is given as 36.66 micrometer.

As to `Cc1cccc[n+]1CC(=O)c1ccc2c(c1)CCCC2.[Br-]`, in the assay on Hepa-1c1c7 [1], the inhibition was less than 10%. In addition, the IC50 in assay [2] and in assay [9] was more than 50 µg/mL throughout. Moreover, the result (in assay [6]; in the assay with Lymphocyte [8]; in assay [10]) was Active. The Activity in the assay on Lymphocyte [7] was 17.7 micrometer.

As to `Cc1cc[n+](CC(=O)c2ccc3c(c2)CCCC3)cc1.[Br-]`, the inhibition with Hepa-1c1c7 [1] is less than 10%. For the same compound, the IC50 in assay [2] and in [9] was more than 50 µg/mL throughout. Moreover, the Activity in the assay with Lymphocyte [7] worked out at 59.41 micrometer. In addition, the result in assay [10] was Active.

`c1ccc2c(c1)nc1[nH]c(-c3ccc4c(c3)CCCC4)cn12`: the inhibition in the assay on Hepa-1c1c7 [1] was 26.4%. In addition, the IC50 in [2] and in assay [9] was more than 50 µg/mL in each case. Further, the result with Hepa-1c1c7 [3], in the assay with Hepa-1c1c7 [4] and in the assay on Lymphocyte [8] was Active. Moreover, in the assay on Lymphocyte [7], the Activity amounted to 17.2 micrometer.

Take `COC(=O)c1c(C(=O)OC)c2cc(C)ccn2c1C(=O)c1ccc2c(c1)CCCC2`: the inhibition in the assay with Hepa-1c1c7 [1] is less than 10%. In addition, the concentration for half-maximal inhibition (IC50) in assay [2] and in assay [9] was more than 50 µg/mL throughout. For the same compound, the outcome (in the assay with Hepa-1c1c7 [4]; in [5]; with Lymphocyte [8]) was Active. The Activity in the assay with Lymphocyte [7] turned out to be 22.8 micrometer.

As to `COC(=O)c1c(C(=O)OC)c2cccc(C)n2c1C(=O)c1ccc2c(c1)CCCC2`, the inhibition in the assay with Hepa-1c1c7 [1] was less than 10%. Also, the IC50 in assay [2] and in assay [9] was more than 50 µg/mL throughout. In addition, the outcome (in the assay on Hepa-1c1c7 [3]; in [5]; in the assay on Lymphocyte [8]) was Active. The Activity with Lymphocyte [7] came to 18.3 micrometer.
